Results from publication PMC10849882 (The Journal of Cell Biology, 2024).
pIC50: −log10 of the molar value.

Legend:
IMPDH1(546)-Y12A = IMPDH1(546)-Y12A (Homo sapiens, UniProt P20839, Y12A); assay: IMPDH1 activity assay, GTP inhibition; assay type: biochemical
In short: (§1)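 Enzyme at 1 µM in pH 7.0 HEPES/KCl/DTT activity buffer, preincubated 30 min at 20°C with 1 mM ATP, 1 mM IMP, 1 mM MgCl2 and graded GTP. Reaction started with 300 µM NAD+. NADH followed at 340 nm (25°C, per minute, 15 min) against a standard curve. Specific activity from the 2–7 min slope; three measurements per point. IC50 and Hill coefficient from a least-squares four-parameter fit, 90% confidence intervals.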

IMPDH1(546)-S477D = IMPDH1(546)-S477D (Homo sapiens, UniProt P20839, S477D); assay: IMPDH1 activity assay, GTP inhibition; assay type: biochemical
In short: (§2)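 Recombinant human retinal-variant enzyme (E. coli BL21(DE3), 6xHis-SUMO tag removed by ULP1, gel filtration). Enzyme diluted ≥100-fold to 1 µM in pH 7.0 HEPES/KCl/DTT buffer. Preincubated 30 min at 20°C with 1 mM ATP, 1 mM IMP, 1 mM MgCl2 and varying GTP. Started with 300 µM NAD+. NADH read at A340, 25°C, each minute for 15 min. Rate from a 2–7 min slope. Triplicate; four-parameter variable-slope fit with 90% CI.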

IMPDH1(595)-Y12A-S477D = IMPDH1(595)-Y12A-S477D (Homo sapiens, UniProt P20839, S477D/Y12A); assay: IMPDH1 activity assay, GTP inhibition; assay type: biochemical
In short: as §1

IMPDH1(595)-WT = IMPDH1(595)-WT (Homo sapiens, UniProt P20839); assay: IMPDH1 activity assay, GTP inhibition; assay type: biochemical
In short: as §2

IMPDH1(546)-Y12A-S477D = IMPDH1(546)-Y12A-S477D (Homo sapiens, UniProt P20839, S477D/Y12A); assay: IMPDH1 activity assay, GTP inhibition; assay type: biochemical
In short: as §1

IMPDH1(595)-S477D = IMPDH1(595)-S477D (Homo sapiens, UniProt P20839, S477D); assay: IMPDH1 activity assay, GTP inhibition; assay type: biochemical
In short: as §2

IMPDH1(595)-Y12A = IMPDH1(595)-Y12A (Homo sapiens, UniProt P20839, Y12A); assay: IMPDH1 activity assay, GTP inhibition; assay type: biochemical
In short: as §1

IMPDH1(546)-WT = IMPDH1(546)-WT (Homo sapiens, UniProt P20839); assay: IMPDH1 activity assay, GTP inhibition; assay type: biochemical
In short: as §2

HeLa cells = assay: Ribavirin-induced IMPDH filament assembly in cells, immunofluorescence; assay type: cell-based, human; conditions: 1 mM ribavirin for 2 h
In short: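 HeLa (ATCC CCL-2) in DMEM/10% FBS, 37°C, 5% CO2. Seeded 4×10^4 cells/well on chambered glass slides and transfected next day with 328 ng plasmid (TransIT-HeLaMONSTER). After 48 h, fixed in 4% paraformaldehyde and Triton-permeabilised. Stained with anti-IMPDH2 (endogenous plus transfected), anti-FLAG and DAPI. Imaged by widefield 40×. Two biological replicates, ≥100 cells counted per condition.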

[1] = Hill coefficient of GTP inhibition curve

Chain of IMPDH1(546)-S477D (P20839 1-509 S477D): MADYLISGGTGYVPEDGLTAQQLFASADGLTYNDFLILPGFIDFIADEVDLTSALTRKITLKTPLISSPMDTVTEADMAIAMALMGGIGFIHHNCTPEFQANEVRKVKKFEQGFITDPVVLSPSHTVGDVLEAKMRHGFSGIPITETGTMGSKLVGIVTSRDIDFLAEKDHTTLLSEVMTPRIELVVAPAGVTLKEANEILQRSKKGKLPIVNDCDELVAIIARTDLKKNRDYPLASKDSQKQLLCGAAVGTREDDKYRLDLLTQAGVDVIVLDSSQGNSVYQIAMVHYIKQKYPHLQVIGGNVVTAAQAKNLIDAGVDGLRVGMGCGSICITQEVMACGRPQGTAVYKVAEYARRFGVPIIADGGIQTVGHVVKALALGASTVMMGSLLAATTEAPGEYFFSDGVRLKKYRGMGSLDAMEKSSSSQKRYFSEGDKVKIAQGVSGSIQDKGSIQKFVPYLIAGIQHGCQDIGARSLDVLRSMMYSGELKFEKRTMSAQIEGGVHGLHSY
Chain of IMPDH1(595)-S477D (P20839 1-509 S477D): as above
Chain of IMPDH1(546)-WT (P20839 1-509 limits assumed): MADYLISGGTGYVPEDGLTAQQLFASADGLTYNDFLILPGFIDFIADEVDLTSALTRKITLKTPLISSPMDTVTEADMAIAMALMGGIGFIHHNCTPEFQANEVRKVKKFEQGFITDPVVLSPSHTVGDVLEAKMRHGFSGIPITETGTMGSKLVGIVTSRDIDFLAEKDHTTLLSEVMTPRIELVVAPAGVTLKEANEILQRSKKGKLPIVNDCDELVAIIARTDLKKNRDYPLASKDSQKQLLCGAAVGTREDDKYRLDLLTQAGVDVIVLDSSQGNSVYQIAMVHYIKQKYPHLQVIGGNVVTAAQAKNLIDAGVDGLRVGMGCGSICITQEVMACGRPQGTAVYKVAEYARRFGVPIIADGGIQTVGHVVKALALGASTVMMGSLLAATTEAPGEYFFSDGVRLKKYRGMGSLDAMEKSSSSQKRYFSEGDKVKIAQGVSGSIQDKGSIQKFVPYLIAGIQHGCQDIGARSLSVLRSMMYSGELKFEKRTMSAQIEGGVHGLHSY
Chain of IMPDH1(595)-WT (P20839 1-558 isoform P20839-3 limits assumed): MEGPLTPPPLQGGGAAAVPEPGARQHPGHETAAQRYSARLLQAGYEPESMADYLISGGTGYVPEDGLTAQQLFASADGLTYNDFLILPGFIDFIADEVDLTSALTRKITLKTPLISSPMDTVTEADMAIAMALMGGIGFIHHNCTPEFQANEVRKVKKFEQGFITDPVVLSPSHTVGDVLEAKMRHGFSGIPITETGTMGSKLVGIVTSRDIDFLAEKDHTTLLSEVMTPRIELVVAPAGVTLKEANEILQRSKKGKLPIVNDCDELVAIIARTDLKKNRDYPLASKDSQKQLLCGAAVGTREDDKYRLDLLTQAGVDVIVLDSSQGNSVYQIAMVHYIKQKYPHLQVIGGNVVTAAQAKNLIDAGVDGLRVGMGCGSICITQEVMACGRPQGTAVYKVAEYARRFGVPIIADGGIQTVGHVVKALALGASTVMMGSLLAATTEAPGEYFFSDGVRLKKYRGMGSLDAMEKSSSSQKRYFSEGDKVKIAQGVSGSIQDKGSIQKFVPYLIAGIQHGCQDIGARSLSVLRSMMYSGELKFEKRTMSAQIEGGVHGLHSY
Chain of IMPDH1(546)-Y12A (P20839 1-509 Y12A): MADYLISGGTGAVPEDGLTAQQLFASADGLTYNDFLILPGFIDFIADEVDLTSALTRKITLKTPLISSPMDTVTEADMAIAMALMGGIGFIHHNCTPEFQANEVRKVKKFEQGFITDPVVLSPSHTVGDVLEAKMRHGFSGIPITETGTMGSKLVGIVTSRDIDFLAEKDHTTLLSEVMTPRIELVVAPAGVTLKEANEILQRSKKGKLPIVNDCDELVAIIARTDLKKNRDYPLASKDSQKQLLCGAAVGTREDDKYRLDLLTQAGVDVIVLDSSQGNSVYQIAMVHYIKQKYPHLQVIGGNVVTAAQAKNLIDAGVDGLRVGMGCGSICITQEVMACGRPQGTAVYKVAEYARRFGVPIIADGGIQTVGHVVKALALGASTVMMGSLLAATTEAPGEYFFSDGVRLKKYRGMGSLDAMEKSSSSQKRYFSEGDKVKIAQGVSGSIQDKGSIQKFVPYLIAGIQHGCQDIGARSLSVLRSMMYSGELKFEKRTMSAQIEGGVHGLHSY
Chain of IMPDH1(595)-Y12A (P20839 1-509 Y12A): as above
Chain of IMPDH1(546)-Y12A-S477D (P20839 1-509 Y12A/S477D): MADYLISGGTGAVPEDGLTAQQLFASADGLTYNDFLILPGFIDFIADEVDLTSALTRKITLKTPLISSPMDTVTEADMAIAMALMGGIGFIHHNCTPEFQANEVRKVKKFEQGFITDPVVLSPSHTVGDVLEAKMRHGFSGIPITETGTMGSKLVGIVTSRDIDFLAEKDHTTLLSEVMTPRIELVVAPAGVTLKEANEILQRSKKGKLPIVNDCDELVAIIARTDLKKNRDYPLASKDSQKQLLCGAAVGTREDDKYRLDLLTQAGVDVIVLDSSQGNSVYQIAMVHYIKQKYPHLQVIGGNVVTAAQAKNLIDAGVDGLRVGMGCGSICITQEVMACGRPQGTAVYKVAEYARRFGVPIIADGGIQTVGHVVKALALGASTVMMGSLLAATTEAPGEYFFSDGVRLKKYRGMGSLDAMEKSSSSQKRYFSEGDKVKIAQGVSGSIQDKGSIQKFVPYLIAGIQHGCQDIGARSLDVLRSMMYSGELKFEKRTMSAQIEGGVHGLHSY
Chain of IMPDH1(595)-Y12A-S477D (P20839 1-509 Y12A/S477D): as above

| Compound | pIC50 (IMPDH1(546)-Y12A) | Hill best-fit (IMPDH1(546)-Y12A; [1]) | pIC50 (IMPDH1(546)-S477D) | Hill best-fit (IMPDH1(546)-S477D; [1]) | pIC50 (IMPDH1(595)-Y12A-S477D) | Hill best-fit (IMPDH1(595)-Y12A-S477D; [1]) | pIC50 (IMPDH1(595)-WT) | Hill best-fit (IMPDH1(595)-WT; [1]) | pIC50 (IMPDH1(546)-Y12A-S477D) | Hill best-fit (IMPDH1(546)-Y12A-S477D; [1]) | pIC50 (IMPDH1(595)-S477D) | Hill best-fit (IMPDH1(595)-S477D; [1]) | pIC50 (IMPDH1(595)-Y12A) | Hill best-fit (IMPDH1(595)-Y12A; [1]) | pIC50 (IMPDH1(546)-WT) | Hill best-fit (IMPDH1(546)-WT; [1]) | Percentage of transfected cells containing filaments (HeLa cells; cells transfected with FLAG-tagged IMPDH1(546)-S477A) | Percentage of transfected cells containing filaments (HeLa cells; cells transfected with FLAG-tagged IMPDH1(546)-S477D) | Percentage of transfected cells containing filaments (HeLa cells; cells transfected with FLAG-tagged IMPDH1(595)-S477D) |
| --- | --- | --- | --- | --- | --- | --- | --- | --- | --- | --- | --- | --- | --- | --- | --- | --- | --- | --- | --- |
| Nc1nc2c(ncn2[C@@H]2O[C@H](COP(=O)(O)OP(=O)(O)OP(=O)(O)O)[C@@H](O)[C@H]2O)c(=O)[nH]1 [GTP, guanosine triphosphate] | 3.27 | 4.0 | 3.31 | 3.7 | 3.33 | 4.1 | 2.94 | 2.3 | 3.34 | 4.2 | 3.22 | 3.7 | 3.33 | 4.5 | 3.12 | 4.6 |  |  |  |
| NC(=O)c1ncn([C@@H]2O[C@H](CO)[C@@H](O)[C@H]2O)n1 [ribavirin] |  |  |  |  |  |  |  |  |  |  |  |  |  |  |  |  | 100% | 2% | 2% |
